# Experimental data pooled from the literature.
# Compare with care: the assays were run in different laboratories.
# Target: MAP/microtubule affinity-regulating kinase 4 (MARK4, Homo sapiens, UniProt Q96L34)
# Sequence (Q96L34 1-752, as in one of the studies): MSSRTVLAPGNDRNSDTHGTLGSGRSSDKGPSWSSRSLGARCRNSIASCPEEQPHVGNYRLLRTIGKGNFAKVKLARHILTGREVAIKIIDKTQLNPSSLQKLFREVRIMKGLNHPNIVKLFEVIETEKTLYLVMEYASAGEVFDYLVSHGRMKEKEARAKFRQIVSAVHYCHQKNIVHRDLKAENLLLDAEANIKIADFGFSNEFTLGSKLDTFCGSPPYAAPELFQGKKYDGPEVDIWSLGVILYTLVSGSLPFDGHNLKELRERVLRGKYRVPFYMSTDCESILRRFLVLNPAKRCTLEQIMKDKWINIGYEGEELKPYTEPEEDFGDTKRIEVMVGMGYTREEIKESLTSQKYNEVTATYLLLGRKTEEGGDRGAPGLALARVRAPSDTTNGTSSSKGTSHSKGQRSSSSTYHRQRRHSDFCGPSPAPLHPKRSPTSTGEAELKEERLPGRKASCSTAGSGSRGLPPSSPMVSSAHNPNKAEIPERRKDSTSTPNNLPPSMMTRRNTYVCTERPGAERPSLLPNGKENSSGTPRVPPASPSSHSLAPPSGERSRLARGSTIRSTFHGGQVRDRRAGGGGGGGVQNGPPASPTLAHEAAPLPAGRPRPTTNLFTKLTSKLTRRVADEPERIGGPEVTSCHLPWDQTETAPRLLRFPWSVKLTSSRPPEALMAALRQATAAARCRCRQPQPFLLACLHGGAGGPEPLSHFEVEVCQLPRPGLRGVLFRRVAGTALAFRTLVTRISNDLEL
Compound,effect on,technique,concentration,remaining binding
O=C(NCC1CCOCC1)c1n[nH]cc1NC(=O)c1c(F)cccc1F,binding,competition with immobilised ligand,1 µM,98%
O=C(NCCCN1CCOCC1)c1ccc(Nc2nccc(-c3cc4ccccc4s3)n2)cc1,binding,competition with immobilised ligand,1 µM,60%
COc1cnc(Nc2cccc(S(N)(=O)=O)c2)nc1N1CCN(c2ccccc2)CC1,binding,competition with immobilised ligand,1 µM,86%
Nc1c(C(=O)NCc2ccc(C(=O)NCCCC3CCCCC3)cc2)cnn1-c1ccccc1,cell-free assay,competition with immobilised ligand,0.1 µM,76%
O=C(c1ccc(Nc2ncc(Cl)c(-c3cc4ccccc4s3)n2)cc1)N1CCC(N2CCCC2)CC1,binding,competition with immobilised ligand,1 µM,28%
COc1ccc2c(O[C@@H]3C[C@H]4C(=O)N[C@]5(C(=O)O)CC5/C=C\CCCCC[C@H](NC(=O)OC5CCCC5)C(=O)N4C3)cc(-c3csc(NC(=O)C(C)C)n3)nc2c1C (some centres unmarked),cell-free assay,competition with immobilised ligand,1 µM,99%
c1cnn2ncc(-c3ccnc(N4CCC45COC5)n3)c2c1,binding,,1 µM,84%
FC(F)(F)c1ccc2c(c1)nc(-c1cccnc1)n2C1CC1,cell-free assay,competition with immobilised ligand,1 µM,100%
c1cncc(-c2cccc(Nc3nccc(NC4CCCCC4)n3)c2)c1,binding,competition with immobilised ligand,10 µM,80%
CN(CCCC(F)(F)F)c1nccc(-c2cnn3ncccc23)n1,binding,,1 µM,90%
Nc1ncc2c(n1)-c1c([nH]c3ccc(C#CC4CC4)cc13)CCCC2,binding,competition with immobilised ligand,1 µM,100%
C[C@@H]1CCN(c2nccc(-c3cnn4ncccc34)n2)C1,binding,,1 µM,100%
O=C(c1ccc(Nc2nccc(-c3cc4ccccc4s3)n2)cc1)N1CCC(N2CCCC2)CC1,binding,competition with immobilised ligand,1 µM,84%
Cc1c(NC(=O)c2cc(C(N)=O)nc3cc(F)ccc23)c(C(F)(F)F)nn1Cc1ccc(C(C)(C)C)cc1,cell-free assay,competition with immobilised ligand,1 µM,97%
COc1ccnn2ncc(-c3ccnc(N(C)C)n3)c12,binding,,1 µM,100%
CCCOc1ccc([C@H]2[C@H](C(=O)O)[C@@H](c3ccc4c(c3)OCO4)CN2CC(=O)Nc2c(CC)cccc2CC)cc1,cell-free assay,competition with immobilised ligand,1 µM,97%
N[C@H]1CCN(c2nccc(-c3cnn4ncccc34)n2)C1,binding,,1 µM,100%
COc1cnc(Nc2cccc(S(N)(=O)=O)c2)nc1N1CCN(c2ccccc2)C(=O)C1,binding,competition with immobilised ligand,1 µM,100%
CN(c1nccc(-c2cnn3ncccc23)n1)C1CC1,binding,,1 µM,76%
CC(=O)c1c(NS(C)(=O)=O)c2cc(-c3ccc(Cl)cc3)c(-c3ccc(Cl)cc3Cl)nc2n(C)c1=O,cell-free assay,competition with immobilised ligand,1 µM,100%
